For one data set, the system named is HT-29. Kind of data set: Cytotoxicity against human HT-29 cells after 72 hrs by SRB assay. To be noted: HT-29, 72 h. Format: cell-based. An outline of the steps: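 HT-29 cells, 9500 per well, exposed to a range of concentrations in triplicate for 72 h; 10% DMSO in water as carrier/negative control, paclitaxel positive control.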
In the next data set the test system is Leishmania donovani. Kind of data set: Antileishmanial activity against Leishmania donovani LV82 promastigotes expressing red fluorescent protein after 72 hrs by flow cytometric analysis. Format: functional, organism-based. Conditions: LV82, 72 h.
Data set [1] can be described thus: Selectivity index, ratio of IC50 for human HT-29 cells to IC50 for Leishmania donovani LV82 promastigotes expressing red fluorescent protein. Format: toxicity, cell-based. To be noted: read-out: Ratio IC50. The procedure, abridged: (§1)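 Selectivity index calculated as HT-29 cytotoxicity IC50 divided by antileishmanial IC50.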
Another data set concerns Leishmania amazonensis. Kind of data set: Antileishmanial activity against transgenic Leishmania amazonensis amastigotes infected in CD-1 mouse peritoneal macrophages assessed as beta-lactamase activity after 72 hrs by nitrocefin dye-based spectrophotometric analysis. Format: functional, organism-based. The procedure, abridged: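 Beta-lactamase-expressing promastigotes grown in RPMI 1640 GlutaMAX with HEPES, adenosine, folate, RPMI vitamins, 10% heat-inactivated FBS (pH 6.9); added 5:1 to CD-1 mouse peritoneal macrophages (1 × 10⁵ cells/well) for 24 h at 34 °C, washed twice with HBSS, then exposed to test concentrations for 72 h at 34 °C.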

A short description of data set [2]: Selectivity index, ratio of IC50 for human HT-29 cells to IC50 for Leishmania amazonensis amastigotes. Format: toxicity, cell-based. Conditions: HT-29 cells versus Leishmania amazonensis amastigotes, read-out: Ratio IC50. An outline of the steps:
as §1

The results in this text go back to ChEMBL document CHEMBL3813634, “Antileishmanial and Cytotoxic Activity of Some Highly Oxidized Abietane Diterpenoids from the Bald Cypress, Taxodium distichum” (J Nat Prod, 2016).

Each structure is given as a SMILES string. A value given as a limit tells only on which side of the number the result lay.

Regarding `CC(C)C1=CC2=CC(=O)[C@H]3C(C)(C)CCC[C@]3(C)C2=C(O)C1=O` [TAXODIONE], the IC50 in the data set with HT-29 was 2.5 µM; with Leishmania donovani, 1.6 µM; with Leishmania amazonensis, 14.3 µM. Besides, the selectivity ratio in data set [1] amounted to 1.6; in data set [2], 0.2.

As for `CC(C)C1=C(O)C(=O)C2=C(C1=O)[C@@H](O)C[C@H]1C(C)(C)CCC[C@]21C`, the IC50 with Leishmania donovani and in the data set with Leishmania amazonensis was over 10 µg/mL each time.

On to `CC(C)C1=C(O)C(=O)C2=C(CC[C@H]3C(C)(C)CCC[C@]23C)C1=O` [ROYLEANONE], for which the IC50 in the data set with Leishmania donovani and in the data set with Leishmania amazonensis was over 10 µg/mL throughout.

Regarding `CC(C)c1cc(C=O)c([C@@]2(C)CCCC(C)(C)[C@@H]2C=O)cc1O`, the IC50 with Leishmania donovani and in the data set with Leishmania amazonensis was over 10 µg/mL each time.

For the molecule `CO[C@@H]1C[C@H]2C(C)(C)CCC[C@]2(C)C2=C1C(=O)C(C(C)C)=C(O)C2=O`, the IC50 in the data set with Leishmania donovani and in the data set on Leishmania amazonensis was over 10 µg/mL in each case.

In the case of `Cc1ccc2c3c1CCCC(C)(C)[C@@]3(O)C(=O)C(C(C)C)=C2`, the IC50 in the data set on Leishmania donovani and with Leishmania amazonensis was over 10 µg/mL throughout.

As for `Cc1ccc2c3c1CCCC(C)(C)C3C(=O)C(C(C)C)=C2` (racemic), the IC50 with Leishmania donovani and in the data set with Leishmania amazonensis was over 10 µg/mL in each case.

For `CC(C)c1cc2c(cc1O)[C@@]1(C)CCCC(C)(C)[C@@H]1[C@@H](O)C2=O`, the IC50 was determined as 36 µM in the data set with HT-29, 24.6 µM in the data set with Leishmania donovani and 17.1 µM in the data set on Leishmania amazonensis. The selectivity ratio came to 1.5 in data set [1] and 2.1 in data set [2].

On to `COCC(=O)[C@H]1C(C)(C)CCC[C@]1(C)C1=C(O)C(=O)C(C(C)C)=CC1=O`, for which the IC50 is 4.4 µM with HT-29, 6.9 µM with Leishmania donovani and 1.4 µM in the data set with Leishmania amazonensis. Further, the selectivity ratio was 0.6 in data set [1] and 3.2 in data set [2].

For `CC(C)c1cc2c(cc1O)[C@@]1(C)CCCC(C)(C)[C@@H]1CC2` [FERRUGINOL], the IC50 amounted to 39.4 µM in the data set on HT-29, 45.7 µM in the data set with Leishmania donovani and 15.4 µM with Leishmania amazonensis. For the same molecule, the selectivity ratio in data set [1] was found to be 0.9; in data set [2], 2.5.

As for `C[C@@H]1[C@H](O)[C@@H](C)/C=C/C=C/C=C/C=C/C=C/C=C/C=C/[C@H](O[C@@H]2O[C@H](C)[C@@H](O)[C@H](N)[C@@H]2O)C[C@@H]2O[C@](O)(C[C@@H](O)C[C@@H](O)[C@H](O)CC[C@@H](O)C[C@@H](O)CC(=O)O[C@H]1C)C[C@H](O)[C@H]2C(=O)O` [AMPHOTERICIN B], the IC50 in the data set with Leishmania amazonensis was found to be 0.086 µM.

With `CC(C)c1cc2c(cc1O)[C@@]1(C)CCCC(C)(C)C1=C(O)C2=O`, the IC50 in the data set with Leishmania donovani and in the data set with Leishmania amazonensis was over 10 µg/mL each time.

For `CC(C)C1=C(O)C(=O)C2=C(C1=O)[C@H](O)C[C@H]1C(C)(C)CCC[C@]21C` [HORMINONE], the half-inhibitory concentration (IC50) in the data set with Leishmania donovani and with Leishmania amazonensis was over 10 µg/mL in each case.

As for `CC(C)c1cc2c(cc1O)[C@@]1(C)CCCC(C)(C)[C@@H]1CC2=O` [SUGIOL], the concentration for half-maximal inhibition (IC50) in the data set on Leishmania donovani and in the data set on Leishmania amazonensis was over 10 µg/mL each time.

As to `Cc1ccc2cc(C(C)C)c(O)c3c2c1CCCC(C)(C)O3`, the IC50 in the data set on Leishmania donovani and in the data set with Leishmania amazonensis was over 10 µg/mL each time.

With `CC(C)c1cc2c(c(O)c1O)[C@@]1(C)CCCC(C)(C)C1=C(O)C2=O` [14-DEOXYCOLEON U], the IC50 is 13.3 µM in the data set on HT-29, over 60 µM with Leishmania donovani and 13 µM in the data set on Leishmania amazonensis. For the same molecule, the results for the selectivity ratio in data set [1] and in data set [2] were under 0.27 and 1, respectively.
